According to ChEMBL document CHEMBL4819017 (Eur J Med Chem, 2021):

What was measured:
[1] = target: PI3-kinase p110-alpha/p85-alpha (Homo sapiens, UniProt P42336, E542K); experiment: Inhibition of p110alpha E542K mutant/p85alpha (unknown origin) using PIP2:3PS lipid kinase as substrate in presence of ATP measured by ADP-Glo lipid kinase assay; type: protein-complex assay
Outline: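 Lipid kinase assay with PIP2:3PS substrate held at 3.25 µM. Activity normalized to no-compound control for each enzyme and fitted to a variable-slope sigmoidal dose-response curve.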

[2] = target: Voltage-gated inwardly rectifying potassium channel KCNH2 (Homo sapiens, UniProt Q12809); experiment: Inhibition of human ERG by fluorescence polarization assay
Chain of Voltage-gated inwardly rectifying potassium channel KCNH2 (Q12809 whole entry): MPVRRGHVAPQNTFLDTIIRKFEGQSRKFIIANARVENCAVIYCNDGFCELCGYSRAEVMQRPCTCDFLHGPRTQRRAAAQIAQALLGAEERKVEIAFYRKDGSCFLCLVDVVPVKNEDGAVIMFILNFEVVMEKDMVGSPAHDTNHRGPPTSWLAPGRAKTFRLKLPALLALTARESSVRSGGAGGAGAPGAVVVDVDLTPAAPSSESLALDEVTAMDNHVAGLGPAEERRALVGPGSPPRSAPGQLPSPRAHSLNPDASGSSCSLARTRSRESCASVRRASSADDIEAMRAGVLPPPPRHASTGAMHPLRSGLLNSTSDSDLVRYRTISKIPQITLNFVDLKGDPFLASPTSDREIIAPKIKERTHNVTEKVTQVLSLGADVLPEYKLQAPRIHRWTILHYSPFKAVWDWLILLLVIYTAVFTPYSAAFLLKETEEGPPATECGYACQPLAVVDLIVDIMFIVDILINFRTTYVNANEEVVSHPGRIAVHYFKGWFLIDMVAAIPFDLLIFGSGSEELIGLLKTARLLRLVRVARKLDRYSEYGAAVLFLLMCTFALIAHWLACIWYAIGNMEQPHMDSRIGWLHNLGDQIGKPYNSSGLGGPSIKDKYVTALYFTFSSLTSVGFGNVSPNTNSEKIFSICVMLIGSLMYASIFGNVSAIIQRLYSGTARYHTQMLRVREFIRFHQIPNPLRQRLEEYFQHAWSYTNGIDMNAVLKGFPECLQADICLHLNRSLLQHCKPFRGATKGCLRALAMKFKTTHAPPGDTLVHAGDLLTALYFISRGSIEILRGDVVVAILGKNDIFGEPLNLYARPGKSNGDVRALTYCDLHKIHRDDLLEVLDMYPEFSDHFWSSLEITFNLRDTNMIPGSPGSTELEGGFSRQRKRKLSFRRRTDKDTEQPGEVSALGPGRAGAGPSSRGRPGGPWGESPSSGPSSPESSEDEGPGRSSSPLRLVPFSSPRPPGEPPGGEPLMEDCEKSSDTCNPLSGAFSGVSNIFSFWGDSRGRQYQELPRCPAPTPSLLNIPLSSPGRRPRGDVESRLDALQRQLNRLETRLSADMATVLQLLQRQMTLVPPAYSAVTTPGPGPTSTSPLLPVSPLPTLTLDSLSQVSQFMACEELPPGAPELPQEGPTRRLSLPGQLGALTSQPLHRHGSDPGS
Outline: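 Predictor h-ERG membrane preparations (sonicated) incubated with test compound dilutions and fluorescent tracer (working 4X tracer at 4 nM) at room temperature for ≥1 h. Read-out by fluorescence polarization, ex 530/25, em 590/35.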

Chain of PI3-kinase p110-alpha/p85-alpha (P42336 whole entry E542K, looked up): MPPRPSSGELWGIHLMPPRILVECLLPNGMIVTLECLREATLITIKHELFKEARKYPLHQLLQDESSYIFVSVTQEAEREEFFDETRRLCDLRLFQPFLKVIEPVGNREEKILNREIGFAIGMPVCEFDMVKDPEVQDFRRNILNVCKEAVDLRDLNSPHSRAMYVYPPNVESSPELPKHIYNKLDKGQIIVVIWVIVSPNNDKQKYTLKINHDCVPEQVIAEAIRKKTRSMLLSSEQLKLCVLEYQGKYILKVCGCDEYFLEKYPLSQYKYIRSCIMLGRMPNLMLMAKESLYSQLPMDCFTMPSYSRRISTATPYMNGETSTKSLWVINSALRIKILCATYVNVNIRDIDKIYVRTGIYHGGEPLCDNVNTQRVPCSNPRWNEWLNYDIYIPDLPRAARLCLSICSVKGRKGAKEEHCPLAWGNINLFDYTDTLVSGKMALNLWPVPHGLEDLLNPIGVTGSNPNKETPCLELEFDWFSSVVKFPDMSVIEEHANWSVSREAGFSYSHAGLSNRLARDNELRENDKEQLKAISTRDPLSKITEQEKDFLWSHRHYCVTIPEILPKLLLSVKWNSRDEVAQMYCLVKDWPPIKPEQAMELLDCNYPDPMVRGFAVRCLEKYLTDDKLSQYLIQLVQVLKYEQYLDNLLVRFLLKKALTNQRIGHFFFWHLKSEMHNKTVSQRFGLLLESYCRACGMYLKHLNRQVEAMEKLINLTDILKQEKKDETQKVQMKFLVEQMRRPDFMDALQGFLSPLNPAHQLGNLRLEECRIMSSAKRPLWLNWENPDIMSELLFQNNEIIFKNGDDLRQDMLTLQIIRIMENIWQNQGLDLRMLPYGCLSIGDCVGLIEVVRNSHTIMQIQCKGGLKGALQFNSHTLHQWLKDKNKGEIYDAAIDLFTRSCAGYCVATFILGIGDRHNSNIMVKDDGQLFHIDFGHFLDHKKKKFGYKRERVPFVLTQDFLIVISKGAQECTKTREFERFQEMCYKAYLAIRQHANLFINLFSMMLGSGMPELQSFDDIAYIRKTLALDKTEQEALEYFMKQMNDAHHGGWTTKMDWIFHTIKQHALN

For `COc1ncc2cc1NS(=O)(=O)c1cccc(c1)C(=O)NCc1cncc(c1)-c1cnc3ccc-2cn13`, the Ki [1] was 0.27 nM and the IC50 [2] was greater than 30000 nM.
